Measured values: ChEMBL document CHEMBL1126298, “New triazine derivatives as potent modulators of multidrug resistance” (1992)

Legend:
[1] = test system: DC3F/AD; assay: Increase in adriamycin uptake in modulator-treated cells relative to untreated cells at a concentration of 10 uM; format: functional, Cricetulus griseus
Procedure, shortened: (§1)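 DC-3F/AD or KB-A1 cells (5 × 10⁶/mL) were incubated at 37 °C for 5 h with 50 μM adriamycin plus modulator (2.5–10 μM range). ADR fluorescence of 10 000 cells was read by flow cytometry at 4 °C with 488 nm argon-laser excitation. The value is the increase in mean fluorescence of treated cells over untreated cells.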

[2] = test system: DC3F/AD; assay: Increase in adriamycin uptake in modulator-treated cells relative to untreated cells at a concentration of 5 uM; format: functional, Cricetulus griseus; procedure, shortened: as §1
[3] = test system: DC3F/AD; assay: Percent of cell viability remaining after incubating the cells with the modulator alone a concentration of 5 uM; format: functional, Cricetulus griseus
Procedure, shortened: (§2)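 Cells were grown with modulator alone for 4 days under the same conditions as the chemosensitivity assay, and read by MTT. Viability = (absorbance with modulator/absorbance of control cells) × 100. "tox" marks viability below 25%.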

[4] = test system: KB; assay: Percent of cell viability remaining after incubating the cells with the modulator alone; format: functional, Homo sapiens; design: concentration or dose not given beside the values; procedure, shortened: as §2
[5] = test system: KB; assay: Increase in adriamycin uptake in modulator-treated cells relative to untreated KB-A1 cells at a concentration of 5 uM; format: functional, Homo sapiens; procedure, shortened: as §1
[6] = test system: KB; assay: In vitro activity in KB-A1 cell line activity expressed as fold reversion (Ratio of IC50(adriamycin alone) / IC50(adriamycin + modulator) at a concentration of 5 uM; format: functional, Homo sapiens
Procedure, shortened: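 Human epidermoid KB-A1 cells (Pgp-overexpressing) were grown in RPMI 1640 with 10% FCS and 10 mM HEPES (pH 7.4). They were exposed for 4 days to adriamycin (nine graded concentrations, in triplicate) with or without 5 μM modulator. IC50 was read by the MTT assay. Fold reversion = IC50(ADR alone)/IC50(ADR + modulator).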

[7] = test system: DC3F/AD; assay: Percent of cell viability remaining after incubating with a 10 uM concentration; format: functional, Cricetulus griseus; procedure, shortened: as §2
[8] = test system: DC3F/AD; assay: In vitro activity in DC-3F/AD cell line(Ratio of IC50(actinomycin D alone) / IC50(actinomycin D + modulator) at a concentration of 5 uM
[9] = test system: DC3F/AD; assay: In vitro activity in DC-3F/AD cell line Ratio of IC50(actinomycin D alone) / IC50(actinomycin D + modulator) at a concentration of 10 uM

Row | Compound | Increase [1] | Increase [2] | Viability [3] [%] | Viability [4] [%] | Increase [5] | Fold reversion [6] | Viability [7] [%] | Fold reversion [8] | Fold reversion [9]
1 | C=CCNc1nc(NCC=C)nc(N2CCC(NC3c4ccccc4CCc4ccccc43)CC2)n1 | 39.7 | 34.3 | 99 | 74 | 34.2 | 91 | 91 | 755 | 1626
2 | C=CCNc1nc(OC)nc(N2CCC(NCC3c4ccccc4CCc4ccccc43)CC2)n1 | 28.5 | 23.9 | 86 | 91 | 40.7 | 138 | 79 | 1092 | 1078
3 | C=CCNc1nc(NCC=C)nc(N2CCC(CNC3c4ccccc4CCc4ccccc43)CC2)n1 | 20.5 | 14 | 96 | 105 | 29.8 | 126 | 72 | 173 | 544
4 | C=CCNc1nc(NCC=C)nc(N2CCC(NCC(c3ccc(F)cc3)C3CCCCC3)CC2)n1 (stereo not drawn) | 34.6 | 30.1 | 85 | 71 | 48.1 | 142 | – | 1009 | <25
5 | C=CCNc1nc(NCC=C)nc(N2CCC(NCC3c4ccccc4Oc4ccccc43)CC2)n1 | 25.7 | 19.4 | 91 | 106 | 43.9 | 140 | 85 | 844 | 2584
6 | C=CCNc1nc(NCC=C)nc(N2CCC(NCC3c4ccccc4CSc4ccccc43)CC2)n1 (stereo not drawn) | 32.6 | 33.5 | 83 | 108 | 57.3 | 393 | 72 | 867 | 6046
7 | CN(C)c1nc(N(C)C)nc(N2CCC(NCC3c4ccccc4CCc4ccccc43)CC2)n1 | 30.6 | 29.4 | 71 | 28 | 16.4 | 7 | 66 | 187 | 544
8 | C=CCNc1nc(NCC=C)nc(N2CCC(NCC3c4ccccc4-c4ccccc43)CC2)n1 | 23.2 | 19.6 | 78 | 42 | 20.6 | 57 | 75 | 170 | 589
9 | C=CCNc1nc(NCC=C)nc(N2CCC(NC3CC4c5ccccc5C3c3ccccc34)CC2)n1 (stereo not drawn) | 35.9 | 32.9 | 98 | 133 | 43.8 | 118 | 102 | 1638 | 4264
10 | C=CCNc1nc(NCC=C)nc(N2CCC(NCC3c4ccccc4NC(=O)c4ccccc43)CC2)n1 (stereo not drawn) | 41.5 | 2.2 | 106 | 113 | 48.4 | 315 | 100 | 2 | 583
11 | C=CCNc1nc(NCC=C)nc(NCC2CCN(C3c4ccccc4CCc4ccccc43)CC2)n1 | 17.4 | 10.1 | 71 | 97 | 1.9 | 10 | 49 | 10 | 46
